The results in this text go back to BindingDB's records for doi:10.1021/jm0582625 (University of Illinois At Urbana-Champaign, 2006).

In one experiment the target is T1, Phosphotransferase (Trypanosoma cruzi, UniProt Q8ST54).
T1 sequence (Q8ST54 whole entry): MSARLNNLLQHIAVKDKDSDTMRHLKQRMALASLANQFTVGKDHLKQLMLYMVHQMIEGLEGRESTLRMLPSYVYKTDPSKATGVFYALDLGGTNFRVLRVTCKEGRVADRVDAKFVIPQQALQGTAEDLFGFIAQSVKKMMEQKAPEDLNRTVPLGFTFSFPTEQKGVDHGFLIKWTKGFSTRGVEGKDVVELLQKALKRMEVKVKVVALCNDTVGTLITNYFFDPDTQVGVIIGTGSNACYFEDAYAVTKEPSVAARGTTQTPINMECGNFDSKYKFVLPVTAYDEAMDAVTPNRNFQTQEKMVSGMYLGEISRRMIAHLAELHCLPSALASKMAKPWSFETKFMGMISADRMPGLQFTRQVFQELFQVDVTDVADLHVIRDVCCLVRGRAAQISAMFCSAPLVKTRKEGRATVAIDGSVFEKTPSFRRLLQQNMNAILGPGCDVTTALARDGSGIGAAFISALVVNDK
The experiment is described as follows: Inhibitory activity against Trypanosoma cruzi hexokinase. The essentials: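 Native glycosomal T. cruzi hexokinase, purified by a previously described procedure. Activity was followed as NADPH formation at 340 nm, coupled to D-glucose-6-phosphate dehydrogenase. Inhibition was reported as IC50.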

Experiment [1] deals with farnesyl pyrophosphate synthase (Leishmania major). The experiment is described as follows: Inhibitory activity against FPPS in Leishmania major.

What is called IC50 is the midpoint of a concentration-inhibition curve. A higher IC50 goes with weaker potency. Regarding `C[C@H](NC(P(=O)(O)O)P(=O)(O)O)c1cccc2ccccc12` [(Bis-phosphono-methyl)-((S)-1-naphthalen-1-yl-ethyl)-ammonium], the IC50 against Phosphotransferase was above 300 µM.

The compound `O=P(O)(O)C(NC1CC1)P(=O)(O)O` [(cyclopropylamino-phosphono-methyl)-phosphonic acid] registered an IC50 on Phosphotransferase above 300 µM.

For the compound `O=P(O)(O)C(Cc1cccc(-c2ccccc2)c1)S(=O)(=O)O` (stereo not given) [2-biphenyl-3-yl-1-phosphono-ethanesulfonic acid], the IC50 in experiment [1] stood at 11 µM.

`CCCNC(P(=O)(O)O)P(=O)(O)O` [propylaminomethylene-1,1-bisphosphonate]: the IC50 at Phosphotransferase was above 300 µM.

The compound `O=P(O)(O)C(CN[C@@H](CO)c1ccccc1)P(=O)(O)O` displayed an IC50 at Phosphotransferase above 300 µM.
